Reference: the M2OR odorant receptor database

Columns and labels:
Conditions in all cases: stereoisomer not certain
[1] = target: OR2T2 (Homo sapiens) (UniProt Q6IF00)
Summary of the method: (§1)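 Assay methods differ from source to source, frequently being transient luciferase assays in mammalian cell lines. For each receptor–molecule pair, the label responsive (active) applies when the original authors judged the measured signal statistically different from baseline, and non-responsive (inactive) applies otherwise.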

[2] = tested on: OR2T2 L104F L262Q
Summary of the method: as §1

[3] = tested on: OR2T2 L104F
Chain of OR2T2 L104F (as listed by the source, stated change not applied): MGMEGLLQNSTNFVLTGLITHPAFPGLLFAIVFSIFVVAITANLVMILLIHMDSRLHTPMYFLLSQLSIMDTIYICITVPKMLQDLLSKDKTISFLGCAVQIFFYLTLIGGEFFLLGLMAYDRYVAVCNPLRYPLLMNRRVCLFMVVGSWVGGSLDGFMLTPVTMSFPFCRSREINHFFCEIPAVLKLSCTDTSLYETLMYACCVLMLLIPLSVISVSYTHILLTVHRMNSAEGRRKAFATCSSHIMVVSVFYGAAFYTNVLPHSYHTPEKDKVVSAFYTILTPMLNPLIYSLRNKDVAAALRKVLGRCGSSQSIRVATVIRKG
Summary of the method: as §1

[4] = tested on: OR2T2 Q313H
Chain of OR2T2 Q313H (as listed by the source, stated change not applied): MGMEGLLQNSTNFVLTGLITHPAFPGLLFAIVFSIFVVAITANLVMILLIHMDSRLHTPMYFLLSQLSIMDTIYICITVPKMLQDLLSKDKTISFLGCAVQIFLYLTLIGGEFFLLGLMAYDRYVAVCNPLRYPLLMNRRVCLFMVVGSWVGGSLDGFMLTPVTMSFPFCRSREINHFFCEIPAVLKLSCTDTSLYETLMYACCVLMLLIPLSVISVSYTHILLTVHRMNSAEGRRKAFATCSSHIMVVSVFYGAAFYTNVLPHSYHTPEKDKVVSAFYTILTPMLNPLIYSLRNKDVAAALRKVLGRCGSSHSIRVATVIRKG
Summary of the method: as §1

[5] = target: OR2T27 (Homo sapiens) (UniProt Q8NH04)
Chain of OR2T27 (Homo sapiens) (Q8NH04 whole entry): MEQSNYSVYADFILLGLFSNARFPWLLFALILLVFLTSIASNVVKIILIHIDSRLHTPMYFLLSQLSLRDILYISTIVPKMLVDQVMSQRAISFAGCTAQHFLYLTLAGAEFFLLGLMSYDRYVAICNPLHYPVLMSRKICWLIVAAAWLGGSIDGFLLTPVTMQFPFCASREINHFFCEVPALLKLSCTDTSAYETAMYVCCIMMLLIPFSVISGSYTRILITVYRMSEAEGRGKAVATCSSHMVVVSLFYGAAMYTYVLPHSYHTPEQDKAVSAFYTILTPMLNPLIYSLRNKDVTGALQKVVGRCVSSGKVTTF
Summary of the method: as §1

[6] = target: OR2T29 (Homo sapiens) (UniProt Q8NH02)
Chain of OR2T29 (Homo sapiens) (Q8NH02 whole entry): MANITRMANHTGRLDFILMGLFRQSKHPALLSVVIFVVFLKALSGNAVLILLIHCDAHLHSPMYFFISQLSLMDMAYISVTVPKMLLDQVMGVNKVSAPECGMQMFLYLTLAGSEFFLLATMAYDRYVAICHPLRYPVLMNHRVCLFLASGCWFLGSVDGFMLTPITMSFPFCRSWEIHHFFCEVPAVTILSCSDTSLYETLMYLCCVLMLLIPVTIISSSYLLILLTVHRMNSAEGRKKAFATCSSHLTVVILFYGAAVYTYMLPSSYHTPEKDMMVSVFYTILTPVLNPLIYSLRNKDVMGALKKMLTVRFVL
Summary of the method: as §1

[7] = target: OR2T3 (Homo sapiens) (UniProt Q8NH03)
Chain of OR2T3 (Homo sapiens) (Q8NH03 whole entry): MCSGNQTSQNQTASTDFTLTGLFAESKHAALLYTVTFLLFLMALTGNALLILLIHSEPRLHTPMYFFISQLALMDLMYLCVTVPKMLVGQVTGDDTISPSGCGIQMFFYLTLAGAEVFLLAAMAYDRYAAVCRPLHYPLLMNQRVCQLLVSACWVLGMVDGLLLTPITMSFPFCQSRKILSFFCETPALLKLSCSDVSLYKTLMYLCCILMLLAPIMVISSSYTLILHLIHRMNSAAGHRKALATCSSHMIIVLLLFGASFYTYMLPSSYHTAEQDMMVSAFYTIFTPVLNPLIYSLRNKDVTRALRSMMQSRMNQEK
Summary of the method: as §1

[8] = tested on: OR2T3 L256F
Chain of OR2T3 L256F (as listed by the source, stated change not applied): as the sequence (Q8NH03 whole entry) above, with L256F counted along it
Summary of the method: as §1

[9] = tested on: OR2T3 R298C
Chain of OR2T3 R298C (as listed by the source, stated change not applied): as the sequence (Q8NH03 whole entry) above, with R298C counted along it
Summary of the method: as §1

[10] = tested on: OR2T3 Y109H
Chain of OR2T3 Y109H (as listed by the source, stated change not applied): as the sequence (Q8NH03 whole entry) above, with Y109H counted along it
Summary of the method: as §1

Measured: odorant receptor agonist call

Chain of OR2T2 (Homo sapiens) (Q6IF00 whole entry): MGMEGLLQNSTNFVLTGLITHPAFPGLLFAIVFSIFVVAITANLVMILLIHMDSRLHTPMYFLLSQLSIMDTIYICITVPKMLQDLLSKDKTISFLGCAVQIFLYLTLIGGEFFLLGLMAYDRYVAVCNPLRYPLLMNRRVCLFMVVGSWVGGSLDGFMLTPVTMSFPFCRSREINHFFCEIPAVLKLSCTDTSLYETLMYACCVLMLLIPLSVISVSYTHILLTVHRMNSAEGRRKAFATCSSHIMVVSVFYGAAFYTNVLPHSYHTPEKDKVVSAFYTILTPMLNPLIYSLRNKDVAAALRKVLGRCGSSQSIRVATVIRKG

C=CCOC(=O)Cc1ccccc1
inactive: [1] | [2] | [3] | [4] | [5] | [6] | [7] | [8] | [9] | [10]

Cc1c([N+](=O)[O-])c(C)c([N+](=O)[O-])c(C(C)(C)C)c1[N+](=O)[O-]
inactive: [1] | [5] | [6] | [7]
